We go through 1 compound from ChEMBL document CHEMBL4024771, “Optimization of Orally Bioavailable Enhancer of Zeste Homolog 2 (EZH2) Inhibitors Using Ligand and Property-Based Design Strategies: Identification of Development Candidate …” (J Med Chem, 2018).

≈ marks a conversion by molar mass, not a printed value. Calls of active or inactive are those of the source. No cut-off for these calls is given here. Bounds are passed on as bounds.

Data set [1] addresses T1, Histone-lysine N-methyltransferase EZH2 (Homo sapiens, UniProt Q15910). The data set is described as follows: Inhibition of EZH2 in human KARPAS422 cells assessed as reduction in H3K27me3 level after 72 hrs by ELISA. In general terms: In an ELISA, binding on a coated surface is turned into a signal by an enzyme label.
Target sequence in this assay (Q15910 whole entry): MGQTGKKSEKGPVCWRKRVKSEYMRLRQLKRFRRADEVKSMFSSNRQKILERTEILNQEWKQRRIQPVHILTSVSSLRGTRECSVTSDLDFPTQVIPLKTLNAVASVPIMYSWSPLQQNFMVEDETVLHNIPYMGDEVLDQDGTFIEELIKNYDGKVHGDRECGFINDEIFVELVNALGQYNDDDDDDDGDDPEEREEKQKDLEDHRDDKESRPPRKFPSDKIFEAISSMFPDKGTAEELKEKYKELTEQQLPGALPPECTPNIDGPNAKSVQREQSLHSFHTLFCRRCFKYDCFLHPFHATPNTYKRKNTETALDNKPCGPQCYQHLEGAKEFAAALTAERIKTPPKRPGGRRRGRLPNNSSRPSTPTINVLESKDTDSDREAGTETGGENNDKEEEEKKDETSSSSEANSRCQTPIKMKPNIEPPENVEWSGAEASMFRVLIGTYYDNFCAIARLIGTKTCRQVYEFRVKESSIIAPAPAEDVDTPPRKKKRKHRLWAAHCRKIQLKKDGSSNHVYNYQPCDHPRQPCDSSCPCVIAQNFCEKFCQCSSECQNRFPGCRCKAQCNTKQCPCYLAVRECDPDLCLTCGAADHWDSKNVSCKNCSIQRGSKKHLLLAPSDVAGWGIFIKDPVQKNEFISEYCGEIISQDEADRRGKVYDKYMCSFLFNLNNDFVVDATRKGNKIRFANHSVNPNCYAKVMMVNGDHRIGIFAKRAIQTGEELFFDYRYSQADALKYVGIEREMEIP
Data set [2] can be described thus: Intrinsic clearance in human liver microsomes assessed per mg protein at 1 uM preincubated for 10 mins followed by NADPH addition measured after 45 mins by LC-MS/MS analysis. Conditions: liver microsomes, read-out: CLH. It is filed as ADME, microsome. Put shortly:
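Test compound (1 μM) with pooled liver microsomes (0.8 mg/mL protein) in 100 mM potassium phosphate pH 7.4, 10 min preincubation, started with 2 mM NADPH, 45 min at 37 °C, in triplicate. Samples quenched with cold methanol containing buspirone internal standard, analysed by LC−MS/MS. CLint derived from t1/2 of parent loss (log-linear slope).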
For orientation: Liver microsomes are a subcellular fraction often used to study metabolism.

Data set [3] is described as follows: Thermodynamic solubility in water at 25 degC using crystalline form. Conditions: read-out: Therm_solubility. It is filed as physicochemical.
The subject of the next data set is Mus musculus. Description: In vivo inhibition of EZH2 in mouse xenografted with human KARPAS422 cells harboring EZH2 Y641N mutant assessed as reduction in H3K27me3 level in tumor at 100 mg/kg, po bid measured 4 hrs post last dose on day 9 relative to control. It is filed as functional. Conditions: KARPAS-422, po. The procedure, abridged: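 Mice bearing Karpas-422 (EZH2 Y641N) xenografts were dosed with crystalline suspension orally twice daily (7 h/17 h) or subcutaneously once daily. Tumors were collected on day 9, 4 h after the last dose, for H3K27me3 quantification.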
Background: Xenograft models place foreign cells or tissue in a host animal.

The target of the next data set is T2, Cytochrome P450 2C8 (Homo sapiens, UniProt P10632).
T2 sequence (P10632 whole entry): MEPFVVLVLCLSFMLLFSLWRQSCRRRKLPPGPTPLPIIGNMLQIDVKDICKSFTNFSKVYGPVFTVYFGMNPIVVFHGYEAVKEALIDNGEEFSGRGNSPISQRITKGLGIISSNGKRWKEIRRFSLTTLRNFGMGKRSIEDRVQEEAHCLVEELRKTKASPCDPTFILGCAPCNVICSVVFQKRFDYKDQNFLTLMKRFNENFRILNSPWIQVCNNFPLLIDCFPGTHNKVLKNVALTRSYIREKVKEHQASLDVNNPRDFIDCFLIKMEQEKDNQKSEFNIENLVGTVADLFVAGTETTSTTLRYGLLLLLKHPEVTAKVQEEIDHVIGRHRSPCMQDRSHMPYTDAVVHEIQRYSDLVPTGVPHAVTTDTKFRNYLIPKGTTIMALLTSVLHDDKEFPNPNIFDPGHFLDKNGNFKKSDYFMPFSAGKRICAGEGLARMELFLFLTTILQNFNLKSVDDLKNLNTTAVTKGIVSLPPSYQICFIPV
Description: Inhibition of CYP2C8 (unknown origin). It counts as ADME.

Another data set has as its target Cytochrome P450 2C9 (Homo sapiens, UniProt P11712). Description: Inhibition of CYP2C9 (unknown origin). It is filed as ADME.
In a further data set the target is Cytochrome P450 2C19 (Homo sapiens, UniProt P33261). The data set is described as follows: Inhibition of CYP2C19 (unknown origin). It counts as ADME.
The next data set deals with Cytochrome P450 2D6 (Homo sapiens, UniProt P10635). Description: Inhibition of CYP2D6 (unknown origin). It counts as ADME.
A short description of data set [4]: Lipophilicity, log D of the compound at pH 7.4. Particulars: buffer, pH 7.4, logD.
Data set [5] concerns the target T1, Histone-lysine N-methyltransferase EZH2.
Target sequence in this assay (Q15910 whole entry, looked up): as the sequence (Q15910 whole entry) above
The subject of a further data set is KARPAS-422. Description: Antitumor activity against human KARPAS422 cells harboring EZH2 Y641N mutant xenografted in mouse assessed as tumor regression at 100 mg/kg, sc qd measured 40 days post treatment termination on day 31.

Sequence of Cytochrome P450 2D6 (P10635 whole entry): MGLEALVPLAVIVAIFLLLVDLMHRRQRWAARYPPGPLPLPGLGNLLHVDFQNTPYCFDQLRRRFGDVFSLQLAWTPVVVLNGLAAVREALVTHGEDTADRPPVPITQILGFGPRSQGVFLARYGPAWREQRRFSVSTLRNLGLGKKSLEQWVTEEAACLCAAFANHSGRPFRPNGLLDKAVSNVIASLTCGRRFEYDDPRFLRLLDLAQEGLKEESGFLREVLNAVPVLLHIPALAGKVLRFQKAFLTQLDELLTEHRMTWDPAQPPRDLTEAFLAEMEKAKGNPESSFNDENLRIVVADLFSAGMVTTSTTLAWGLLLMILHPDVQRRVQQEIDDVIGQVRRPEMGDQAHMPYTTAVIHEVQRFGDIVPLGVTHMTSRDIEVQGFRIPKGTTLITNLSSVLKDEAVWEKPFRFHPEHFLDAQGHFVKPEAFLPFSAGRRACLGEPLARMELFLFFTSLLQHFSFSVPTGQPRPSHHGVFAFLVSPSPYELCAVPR
Sequence of Cytochrome P450 2C19 (P33261 whole entry): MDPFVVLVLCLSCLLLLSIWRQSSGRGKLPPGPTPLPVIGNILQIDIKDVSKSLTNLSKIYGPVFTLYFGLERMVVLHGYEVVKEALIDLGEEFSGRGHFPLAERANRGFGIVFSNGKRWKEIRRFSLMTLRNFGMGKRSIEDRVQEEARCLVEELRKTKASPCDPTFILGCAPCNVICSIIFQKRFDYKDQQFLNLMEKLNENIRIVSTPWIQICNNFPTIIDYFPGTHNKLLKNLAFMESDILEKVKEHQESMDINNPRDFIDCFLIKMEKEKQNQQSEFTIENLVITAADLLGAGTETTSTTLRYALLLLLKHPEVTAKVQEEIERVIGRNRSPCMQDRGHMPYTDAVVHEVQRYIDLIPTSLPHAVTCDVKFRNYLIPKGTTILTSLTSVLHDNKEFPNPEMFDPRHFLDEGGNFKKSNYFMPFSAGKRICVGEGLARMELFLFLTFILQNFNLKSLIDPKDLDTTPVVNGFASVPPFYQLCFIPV
Sequence of Cytochrome P450 2C9 (P11712 whole entry): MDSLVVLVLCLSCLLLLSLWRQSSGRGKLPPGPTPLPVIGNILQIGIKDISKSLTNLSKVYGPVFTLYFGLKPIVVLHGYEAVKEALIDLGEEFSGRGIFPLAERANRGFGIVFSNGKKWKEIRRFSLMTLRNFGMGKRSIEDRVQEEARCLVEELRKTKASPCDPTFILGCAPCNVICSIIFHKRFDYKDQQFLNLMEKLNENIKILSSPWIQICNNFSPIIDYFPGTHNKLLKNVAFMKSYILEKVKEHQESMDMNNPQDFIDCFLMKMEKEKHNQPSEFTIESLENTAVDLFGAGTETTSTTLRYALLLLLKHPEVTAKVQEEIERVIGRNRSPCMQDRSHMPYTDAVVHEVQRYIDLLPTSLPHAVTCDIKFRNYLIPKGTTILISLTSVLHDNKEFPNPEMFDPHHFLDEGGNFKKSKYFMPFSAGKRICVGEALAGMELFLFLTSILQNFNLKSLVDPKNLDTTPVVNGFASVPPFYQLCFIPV

Consider `COc1cc(C)[nH]c(=O)c1CN1CCc2c(Cl)cc([C@H](OC)C3COC3)c(Cl)c2C1=O` [MEVROMETOSTAT], for which the IC50 (usually the concentration that gives 50% inhibition) was 0.004 µM in [1]; > 30 µM against Cytochrome P450 2C8; > 30 µM against Cytochrome P450 2C9; > 30 µM against Cytochrome P450 2C19; > 30 µM against Cytochrome P450 2D6. In addition, in data set [2], the microsomal CLint at 1 µM was determined as 39 µL/min/mg. The solubility thermodynamic in data set [3] came to 315 µg/mL (≈ 674 µM). The inhibition in vivo (commonly the relative decrease from the control value, in per cent) at 100 mg/kg in the data set on Mus musculus was found to be 45.4%. The logD (commonly lipophilicity at a set pH, counting ionised and neutral species) in data set [4] is 1.9. Also, the T1/2 in [5] came to 22 h. Besides, the result with KARPAS-422 was Active.
